Tests used:
Homo sapiens [1] = organism: Homo sapiens; test: Antiangiogenic activity in VEGF-induced HLMEC assessed as sprouts per bead at 1.3 uM after 24 hrs by sprouting assay; assay type: functional
Method in brief: (§1)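 HLMEC seeded on cytodex-3 microcarrier beads and embedded in 3D fibrinogen gel with 20 ng/mL VEGF plus compound at a final 1.3 or 2.6 µM (from 1 mM DMSO stock). Gel polymerised with 0.65 U/mL thrombin and overlaid with MCDB131, 5% FCS, 5% human serum and 200 U/mL Trasylol. Negative control: gel without growth factors. After 24 h, fixed in 1% PFA; sprouts per 50 beads counted microscopically. Triplicates per condition, n = 9 experiments.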

Homo sapiens [2] = organism: Homo sapiens; test: Antiangiogenic activity in VEGF-induced HLMEC assessed as number of sprouts per bead at 2.6 uM after 24 hrs by sprouting assay; assay type: functional; method in brief: as §1
Homo sapiens [3] = organism: Homo sapiens; test: Induction of apoptosis in HDMEC assessed as cleaved caspase 3 at 1.3 uM after 24 hrs; assay type: functional
Method in brief: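 HDMEC incubated 24 h with compound. Adherent cells and supernatant harvested together, stained with an antibody to cleaved caspase-3, and analysed by FACS as percent apoptotic cells. Three independent repeats.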

[4] = target: Vascular endothelial growth factor receptor 2 (Homo sapiens, UniProt P35968); test: Inhibition of human recombinant VEGFR2
Chain of Vascular endothelial growth factor receptor 2 (P35968 whole entry, the tested form may be a part): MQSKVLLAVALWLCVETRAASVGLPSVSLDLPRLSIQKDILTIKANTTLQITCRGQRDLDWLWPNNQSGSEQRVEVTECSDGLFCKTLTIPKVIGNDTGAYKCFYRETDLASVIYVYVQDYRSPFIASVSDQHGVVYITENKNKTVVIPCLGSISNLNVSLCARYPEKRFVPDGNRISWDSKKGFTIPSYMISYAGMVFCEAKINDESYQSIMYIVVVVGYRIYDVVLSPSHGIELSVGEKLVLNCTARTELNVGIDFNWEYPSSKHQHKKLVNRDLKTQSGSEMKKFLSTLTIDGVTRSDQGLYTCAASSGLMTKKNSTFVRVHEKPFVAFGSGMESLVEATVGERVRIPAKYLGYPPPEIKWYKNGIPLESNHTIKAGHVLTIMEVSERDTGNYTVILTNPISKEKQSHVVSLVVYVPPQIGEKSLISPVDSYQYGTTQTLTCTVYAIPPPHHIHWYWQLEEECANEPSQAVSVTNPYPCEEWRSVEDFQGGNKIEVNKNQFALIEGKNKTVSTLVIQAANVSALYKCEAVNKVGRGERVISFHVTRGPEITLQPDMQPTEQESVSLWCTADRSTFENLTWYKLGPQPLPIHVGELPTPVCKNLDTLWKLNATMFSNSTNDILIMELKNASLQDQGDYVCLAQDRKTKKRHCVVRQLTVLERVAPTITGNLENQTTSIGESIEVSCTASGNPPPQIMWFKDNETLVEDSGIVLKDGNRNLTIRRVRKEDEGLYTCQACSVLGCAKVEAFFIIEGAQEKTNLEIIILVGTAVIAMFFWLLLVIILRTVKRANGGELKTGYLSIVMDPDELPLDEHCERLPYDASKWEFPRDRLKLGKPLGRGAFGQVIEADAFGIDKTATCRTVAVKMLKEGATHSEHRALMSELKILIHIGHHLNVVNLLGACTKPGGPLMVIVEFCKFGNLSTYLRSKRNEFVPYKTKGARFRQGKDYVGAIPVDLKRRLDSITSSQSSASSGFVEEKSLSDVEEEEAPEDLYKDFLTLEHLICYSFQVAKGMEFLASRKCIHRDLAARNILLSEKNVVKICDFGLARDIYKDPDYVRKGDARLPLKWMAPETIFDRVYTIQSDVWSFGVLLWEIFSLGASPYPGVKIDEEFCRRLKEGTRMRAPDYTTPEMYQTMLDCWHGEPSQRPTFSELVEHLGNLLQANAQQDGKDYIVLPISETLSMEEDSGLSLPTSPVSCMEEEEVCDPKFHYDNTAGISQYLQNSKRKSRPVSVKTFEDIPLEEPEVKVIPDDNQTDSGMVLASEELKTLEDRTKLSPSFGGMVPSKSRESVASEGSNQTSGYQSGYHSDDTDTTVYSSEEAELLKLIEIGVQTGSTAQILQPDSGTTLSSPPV
Method in brief: (§2)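 Recombinant human tyrosine kinases (EPHB4, TIE2, VEGF-R2, VEGF-R3), expressed in Sf9 insect cells as GST- or His-fusions, with poly(Glu,Tyr) 4:1 as substrate. Conditions: 1 µM [γ-33P]ATP, pH 7.5 HEPES buffer with Mg/Mn, DTT and vanadate, 30 °C for 80 min, 1% DMSO. Ten concentrations were tested and IC50 came from scintillation counting of incorporated 33P.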

[5] = target: Vascular endothelial growth factor receptor 3 (Homo sapiens, UniProt P35916); test: Inhibition of human recombinant VEGFR3; method in brief: as §2
[6] = target: T1, Serine/threonine-protein kinase PLK4 (Homo sapiens, UniProt O00444); test: Inhibition of human recombinant SAK
T1 sequence (O00444 whole entry): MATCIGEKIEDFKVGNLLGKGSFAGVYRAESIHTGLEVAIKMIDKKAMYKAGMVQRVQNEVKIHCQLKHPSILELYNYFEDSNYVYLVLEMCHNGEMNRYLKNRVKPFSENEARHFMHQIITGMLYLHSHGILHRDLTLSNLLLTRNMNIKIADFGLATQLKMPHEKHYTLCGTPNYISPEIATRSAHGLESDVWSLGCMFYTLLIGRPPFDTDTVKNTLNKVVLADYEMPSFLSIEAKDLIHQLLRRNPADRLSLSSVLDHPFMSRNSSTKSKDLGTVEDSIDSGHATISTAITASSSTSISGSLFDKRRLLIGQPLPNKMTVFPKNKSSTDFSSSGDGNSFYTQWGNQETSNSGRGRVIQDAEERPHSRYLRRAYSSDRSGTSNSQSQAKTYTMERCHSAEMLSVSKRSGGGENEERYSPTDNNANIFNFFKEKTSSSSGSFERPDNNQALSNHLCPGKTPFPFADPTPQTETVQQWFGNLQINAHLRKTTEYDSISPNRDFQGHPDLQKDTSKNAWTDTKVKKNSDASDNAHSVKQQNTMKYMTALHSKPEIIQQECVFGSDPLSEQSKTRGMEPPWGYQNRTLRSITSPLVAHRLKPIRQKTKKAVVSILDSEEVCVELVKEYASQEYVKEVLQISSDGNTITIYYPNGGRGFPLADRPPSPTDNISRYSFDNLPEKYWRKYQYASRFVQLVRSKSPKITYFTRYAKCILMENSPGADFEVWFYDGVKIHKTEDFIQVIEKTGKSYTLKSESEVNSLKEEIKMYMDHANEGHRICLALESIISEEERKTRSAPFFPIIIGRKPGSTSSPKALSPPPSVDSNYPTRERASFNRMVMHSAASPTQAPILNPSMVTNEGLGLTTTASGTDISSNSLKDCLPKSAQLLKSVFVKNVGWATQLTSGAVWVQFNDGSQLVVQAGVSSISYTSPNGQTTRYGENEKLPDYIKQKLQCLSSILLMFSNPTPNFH
Method in brief: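 Human kinase expressed from cDNA in Sf9 cells (baculovirus) as GST- or His-tagged protein, affinity-purified. 10 compound concentrations, 1% DMSO final, 30 °C for 80 min. Stopped with H₃PO₄, 33P incorporation counted, IC50 derived.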

Angiopoietin-1 receptor = Angiopoietin-1 receptor (Homo sapiens, UniProt Q02763); test: Inhibition of human recombinant TIE2; method in brief: as §2
Chain of Angiopoietin-1 receptor (Q02763 whole entry): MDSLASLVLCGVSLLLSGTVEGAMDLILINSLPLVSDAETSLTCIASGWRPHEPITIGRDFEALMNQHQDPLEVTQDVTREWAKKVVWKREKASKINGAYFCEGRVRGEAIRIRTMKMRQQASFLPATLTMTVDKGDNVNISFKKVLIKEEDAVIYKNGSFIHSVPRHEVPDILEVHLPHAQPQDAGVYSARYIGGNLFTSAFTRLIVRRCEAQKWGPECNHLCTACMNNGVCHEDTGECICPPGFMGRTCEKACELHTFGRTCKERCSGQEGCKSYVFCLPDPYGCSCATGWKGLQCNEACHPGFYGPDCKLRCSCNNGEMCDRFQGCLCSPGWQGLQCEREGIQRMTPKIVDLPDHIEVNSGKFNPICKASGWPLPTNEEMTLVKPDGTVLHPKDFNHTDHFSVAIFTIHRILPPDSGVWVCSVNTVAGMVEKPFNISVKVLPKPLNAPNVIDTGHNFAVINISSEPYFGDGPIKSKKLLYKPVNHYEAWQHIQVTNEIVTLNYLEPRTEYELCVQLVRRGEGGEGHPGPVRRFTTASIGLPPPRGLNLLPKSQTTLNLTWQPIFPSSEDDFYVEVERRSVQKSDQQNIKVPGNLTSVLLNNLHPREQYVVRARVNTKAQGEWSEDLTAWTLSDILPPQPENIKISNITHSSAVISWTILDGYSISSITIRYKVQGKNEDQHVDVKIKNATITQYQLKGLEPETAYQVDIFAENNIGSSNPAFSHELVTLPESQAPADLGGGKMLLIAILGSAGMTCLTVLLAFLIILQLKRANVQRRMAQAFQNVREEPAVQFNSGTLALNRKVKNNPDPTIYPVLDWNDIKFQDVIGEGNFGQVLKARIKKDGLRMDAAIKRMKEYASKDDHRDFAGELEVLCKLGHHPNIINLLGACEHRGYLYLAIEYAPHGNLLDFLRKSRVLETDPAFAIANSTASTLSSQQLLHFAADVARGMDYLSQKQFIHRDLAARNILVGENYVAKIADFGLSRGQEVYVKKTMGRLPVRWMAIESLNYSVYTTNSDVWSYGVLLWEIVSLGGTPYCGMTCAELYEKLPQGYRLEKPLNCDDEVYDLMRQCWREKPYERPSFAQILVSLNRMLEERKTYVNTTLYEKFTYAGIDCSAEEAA

[7] = target: Cyclin-dependent kinase 2 (Homo sapiens, UniProt P24941); test: Inhibition of human recombinant CDK2/cyclin A
Method in brief: (§3)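 Human kinases expressed in Sf9 cells by baculovirus as GST or His fusions and affinity purified. Radiometric 33PanQinase assay: 60 mM HEPES-NaOH pH 7.5, 3 mM MgCl2, 3 mM MnCl2, 3 µM orthovanadate, 1.2 mM DTT, 1 µM [γ-33P]ATP, 50-400 ng enzyme, 1% DMSO; 30 °C, 80 min. Substrates: B-Raf-VE, MEK1 KM; CDK2/CycA, histone H1; CK2-A1, casein; COT, autophosphorylation. IC50 from 10 concentrations; 33Pi incorporation by scintillation.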

[8] = target: Cyclin-dependent kinase 4/cyclin D1 (Homo sapiens, UniProt P11802); test: Inhibition of human recombinant CDK4/cyclin D1; assay type: protein-complex assay
Chain of Cyclin-dependent kinase 4/cyclin D1 (P11802 whole entry): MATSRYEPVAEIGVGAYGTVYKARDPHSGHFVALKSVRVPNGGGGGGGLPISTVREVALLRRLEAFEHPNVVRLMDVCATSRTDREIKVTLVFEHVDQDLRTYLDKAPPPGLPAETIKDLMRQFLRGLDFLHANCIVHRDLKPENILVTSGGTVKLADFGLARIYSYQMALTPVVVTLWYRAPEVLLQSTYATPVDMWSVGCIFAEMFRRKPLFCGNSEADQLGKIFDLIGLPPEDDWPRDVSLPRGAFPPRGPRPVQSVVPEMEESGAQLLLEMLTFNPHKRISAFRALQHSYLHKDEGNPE
Chain of Cyclin-dependent kinase 4/cyclin D1 (P24385 whole entry, further chain): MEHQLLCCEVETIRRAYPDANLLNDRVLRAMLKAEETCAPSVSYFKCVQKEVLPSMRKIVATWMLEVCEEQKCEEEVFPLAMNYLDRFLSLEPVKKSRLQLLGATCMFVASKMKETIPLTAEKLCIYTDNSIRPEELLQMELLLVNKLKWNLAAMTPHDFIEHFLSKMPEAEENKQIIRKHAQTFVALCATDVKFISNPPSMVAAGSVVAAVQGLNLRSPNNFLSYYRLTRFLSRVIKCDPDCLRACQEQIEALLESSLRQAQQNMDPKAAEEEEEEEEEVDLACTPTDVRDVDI
Method in brief: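 CDK4/CycD1 (human, baculovirus/Sf9, affinity-purified) with Rb-CTF as substrate. The radiometric FlashPlate assay held 1 µM [γ-33P]ATP in HEPES-NaOH pH 7.5 with 3 mM MgCl2 and 3 mM MnCl2.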

[9] = target: Receptor tyrosine-protein kinase erbB-2 (Homo sapiens, UniProt P04626); test: Inhibition of human recombinant ERBB2
Method in brief: (§4)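 Human kinases expressed in Sf9 cells via baculovirus as GST or His fusions and affinity purified. 33PanQinase assay in 60 mM HEPES-NaOH pH 7.5, 3 mM MgCl2, 3 mM MnCl2, 3 µM orthovanadate, 1.2 mM DTT, 1 µM [γ-33P]ATP, 1% DMSO; 30 °C, 80 min. Substrates: poly(Glu,Tyr) 4:1 for ERBB2, IGF1-R and SRC; poly(Ala,Glu,Lys,Tyr) 6:2:5:1 for FLT3. IC50 from 10 concentrations by scintillation counting.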

Focal adhesion kinase 1 = Focal adhesion kinase 1 (Homo sapiens, UniProt Q05397); test: Inhibition of human recombinant FAK
Chain of Focal adhesion kinase 1 (Q05397 whole entry): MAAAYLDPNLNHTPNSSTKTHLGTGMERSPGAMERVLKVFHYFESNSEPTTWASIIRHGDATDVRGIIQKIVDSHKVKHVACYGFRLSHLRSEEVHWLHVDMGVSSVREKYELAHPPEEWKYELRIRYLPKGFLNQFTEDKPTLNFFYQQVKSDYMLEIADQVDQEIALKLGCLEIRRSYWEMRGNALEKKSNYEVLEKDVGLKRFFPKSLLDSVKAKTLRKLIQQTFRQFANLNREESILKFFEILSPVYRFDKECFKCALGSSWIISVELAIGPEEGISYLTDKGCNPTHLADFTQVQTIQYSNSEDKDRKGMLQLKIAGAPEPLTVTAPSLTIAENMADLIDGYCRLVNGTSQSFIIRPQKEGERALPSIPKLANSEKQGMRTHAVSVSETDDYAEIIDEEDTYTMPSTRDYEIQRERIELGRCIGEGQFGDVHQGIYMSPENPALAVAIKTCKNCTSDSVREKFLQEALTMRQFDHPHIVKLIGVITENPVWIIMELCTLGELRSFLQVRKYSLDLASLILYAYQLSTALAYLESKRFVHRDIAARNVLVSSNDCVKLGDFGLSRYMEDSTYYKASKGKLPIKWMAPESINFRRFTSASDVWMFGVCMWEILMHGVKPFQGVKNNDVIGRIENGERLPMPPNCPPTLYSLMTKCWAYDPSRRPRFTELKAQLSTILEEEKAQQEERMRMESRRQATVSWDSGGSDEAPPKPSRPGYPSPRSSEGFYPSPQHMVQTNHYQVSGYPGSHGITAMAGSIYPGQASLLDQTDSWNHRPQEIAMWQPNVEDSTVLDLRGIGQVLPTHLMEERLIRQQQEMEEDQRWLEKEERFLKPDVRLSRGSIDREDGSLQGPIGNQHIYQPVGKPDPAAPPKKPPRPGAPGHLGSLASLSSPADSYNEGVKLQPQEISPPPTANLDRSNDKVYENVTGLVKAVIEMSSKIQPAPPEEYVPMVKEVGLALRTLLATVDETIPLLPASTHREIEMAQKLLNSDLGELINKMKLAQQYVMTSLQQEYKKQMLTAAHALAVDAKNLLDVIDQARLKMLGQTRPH

Insulin receptor = Insulin receptor (Homo sapiens, UniProt P06213); test: Inhibition of human recombinant INS-R
[10] = target: Mitogen-activated protein kinase kinase kinase 8 (Homo sapiens, UniProt P41279); test: Inhibition of human recombinant COT; method in brief: as §3
Aurora kinase A = target: T2, Aurora kinase A (Homo sapiens, UniProt O14965); test: Inhibition of human recombinant Aurora A
T2 sequence (O14965 whole entry): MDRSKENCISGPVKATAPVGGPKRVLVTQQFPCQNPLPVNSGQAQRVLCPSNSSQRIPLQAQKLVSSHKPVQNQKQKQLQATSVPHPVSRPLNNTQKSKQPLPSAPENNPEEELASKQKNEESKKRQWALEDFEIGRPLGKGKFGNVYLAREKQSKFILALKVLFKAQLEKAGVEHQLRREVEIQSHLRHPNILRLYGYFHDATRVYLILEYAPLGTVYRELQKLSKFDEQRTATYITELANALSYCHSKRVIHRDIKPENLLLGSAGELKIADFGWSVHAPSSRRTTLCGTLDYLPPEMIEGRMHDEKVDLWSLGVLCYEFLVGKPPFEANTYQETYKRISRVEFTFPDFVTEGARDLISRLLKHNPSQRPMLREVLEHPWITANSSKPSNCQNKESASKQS
Method in brief: (§5)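 Aurora-A or Aurora-B, human cDNA expressed in Sf9 cells as tagged recombinant protein, phosphorylating Tetra(LRRWSLG). Reactions used 60 mM HEPES pH 7.5, Mg2+/Mn2+ (3 mM each), 1.2 mM DTT, vanadate and 1 µM [γ-33P]ATP, ran 80 min at 30 °C and were stopped with 2% H3PO4.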

Aurora kinase B = Aurora kinase B (Homo sapiens, UniProt Q96GD4); test: Inhibition of human recombinant Aurora B; method in brief: as §5
Chain of Aurora kinase B (Q96GD4 whole entry): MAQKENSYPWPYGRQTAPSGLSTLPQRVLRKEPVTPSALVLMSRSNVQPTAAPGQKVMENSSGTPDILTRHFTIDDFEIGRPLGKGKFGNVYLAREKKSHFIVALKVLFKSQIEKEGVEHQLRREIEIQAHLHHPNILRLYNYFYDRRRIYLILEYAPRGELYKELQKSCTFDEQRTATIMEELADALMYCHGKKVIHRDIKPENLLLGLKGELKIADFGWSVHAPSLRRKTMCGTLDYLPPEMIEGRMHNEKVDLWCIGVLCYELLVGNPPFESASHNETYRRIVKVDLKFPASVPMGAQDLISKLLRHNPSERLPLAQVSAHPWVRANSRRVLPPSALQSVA

[11] = target: T3, Receptor-type tyrosine-protein kinase FLT3 (Homo sapiens, UniProt P36888); test: Inhibition of human recombinant FLT3; method in brief: as §4
T3 sequence (P36888 whole entry): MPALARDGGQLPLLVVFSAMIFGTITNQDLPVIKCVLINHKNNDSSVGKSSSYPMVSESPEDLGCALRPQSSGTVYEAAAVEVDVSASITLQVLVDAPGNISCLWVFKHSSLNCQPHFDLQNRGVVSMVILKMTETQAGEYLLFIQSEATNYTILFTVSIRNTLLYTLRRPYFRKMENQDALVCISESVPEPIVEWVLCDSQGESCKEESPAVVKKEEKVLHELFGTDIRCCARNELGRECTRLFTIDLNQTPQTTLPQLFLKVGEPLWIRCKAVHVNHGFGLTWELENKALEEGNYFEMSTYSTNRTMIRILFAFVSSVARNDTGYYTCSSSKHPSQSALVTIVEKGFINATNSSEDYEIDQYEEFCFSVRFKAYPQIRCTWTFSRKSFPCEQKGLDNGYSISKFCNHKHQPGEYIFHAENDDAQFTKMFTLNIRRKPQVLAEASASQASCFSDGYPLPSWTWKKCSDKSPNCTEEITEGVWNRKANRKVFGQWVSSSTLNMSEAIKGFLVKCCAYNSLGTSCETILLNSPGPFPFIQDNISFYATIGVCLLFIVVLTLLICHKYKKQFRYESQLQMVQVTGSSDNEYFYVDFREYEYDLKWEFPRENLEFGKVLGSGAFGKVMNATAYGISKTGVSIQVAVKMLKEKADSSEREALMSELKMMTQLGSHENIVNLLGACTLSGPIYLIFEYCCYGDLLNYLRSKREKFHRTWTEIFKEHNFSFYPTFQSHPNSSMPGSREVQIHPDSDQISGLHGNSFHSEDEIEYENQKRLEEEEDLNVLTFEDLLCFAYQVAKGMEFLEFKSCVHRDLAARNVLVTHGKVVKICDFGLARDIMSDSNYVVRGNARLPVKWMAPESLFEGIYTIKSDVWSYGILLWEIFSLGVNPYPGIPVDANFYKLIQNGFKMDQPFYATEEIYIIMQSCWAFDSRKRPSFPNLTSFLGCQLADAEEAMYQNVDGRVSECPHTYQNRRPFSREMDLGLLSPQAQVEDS

[12] = target: Proto-oncogene tyrosine-protein kinase Src (Homo sapiens, UniProt P12931); test: Inhibition of human recombinant SRC; method in brief: as §4
Chain of Proto-oncogene tyrosine-protein kinase Src (P12931 2-536 limits assumed): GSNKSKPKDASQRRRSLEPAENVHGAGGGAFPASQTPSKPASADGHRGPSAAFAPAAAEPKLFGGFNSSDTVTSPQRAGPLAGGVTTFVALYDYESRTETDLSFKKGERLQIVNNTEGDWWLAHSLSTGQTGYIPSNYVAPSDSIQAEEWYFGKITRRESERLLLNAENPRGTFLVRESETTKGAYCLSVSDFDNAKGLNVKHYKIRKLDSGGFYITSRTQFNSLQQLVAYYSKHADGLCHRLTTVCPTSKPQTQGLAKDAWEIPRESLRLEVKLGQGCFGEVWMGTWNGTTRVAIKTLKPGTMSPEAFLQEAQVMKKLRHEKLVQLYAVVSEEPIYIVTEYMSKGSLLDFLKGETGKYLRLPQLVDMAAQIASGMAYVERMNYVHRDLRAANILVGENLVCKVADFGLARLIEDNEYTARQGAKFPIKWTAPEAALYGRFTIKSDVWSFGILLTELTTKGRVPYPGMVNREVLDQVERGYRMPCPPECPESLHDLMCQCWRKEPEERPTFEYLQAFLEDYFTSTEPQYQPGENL

[13] = target: T4, NUAK family SNF1-like kinase 1 (Homo sapiens, UniProt O60285); test: Inhibition of human recombinant ARK5
T4 sequence (O60285 whole entry): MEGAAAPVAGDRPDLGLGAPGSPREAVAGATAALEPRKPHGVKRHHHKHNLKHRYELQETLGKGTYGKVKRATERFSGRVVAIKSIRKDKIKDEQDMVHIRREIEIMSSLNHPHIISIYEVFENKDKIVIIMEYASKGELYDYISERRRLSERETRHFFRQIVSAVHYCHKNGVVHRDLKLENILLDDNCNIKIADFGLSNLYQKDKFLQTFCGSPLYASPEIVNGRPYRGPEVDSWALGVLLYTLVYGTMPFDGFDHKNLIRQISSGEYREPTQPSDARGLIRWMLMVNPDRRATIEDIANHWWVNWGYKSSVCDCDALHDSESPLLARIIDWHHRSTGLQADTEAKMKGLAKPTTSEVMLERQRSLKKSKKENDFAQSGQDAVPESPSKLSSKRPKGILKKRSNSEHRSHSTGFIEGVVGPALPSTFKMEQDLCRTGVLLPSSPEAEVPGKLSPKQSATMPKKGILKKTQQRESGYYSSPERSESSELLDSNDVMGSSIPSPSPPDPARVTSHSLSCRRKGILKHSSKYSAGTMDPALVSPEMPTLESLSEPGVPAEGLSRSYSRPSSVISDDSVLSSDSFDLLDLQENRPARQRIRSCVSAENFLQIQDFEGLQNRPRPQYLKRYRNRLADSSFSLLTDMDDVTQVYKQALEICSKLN
Method in brief: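 Human ARK5 made in Sf9 cells by baculovirus (GST- or His-tagged, affinity-purified) and read by autophosphorylation in a 33PanQinase radiometric assay. Buffer: 60 mM HEPES-NaOH pH 7.5, 3 mM MgCl2, 3 mM MnCl2, 3 µM orthovanadate, 1.2 mM DTT, PEG20000 and 1 µM [γ-33P]ATP.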

IC50 [4]	IC50 [5]	IC50 [6]	IC50 (Angiopoietin-1 receptor)	IC50 (Focal adhesion kinase 1)	IC50 (Aurora kinase A)	IC50 [11]	IC50 [12]	SMILES	inhibition (Homo sapiens [1])	further results
1.5 µM	2.5 µM	9 µM	1.7 µM	43 µM	6.5 µM			COc1cc(C2=C(c3cn(COc4ccccc4)c4ccccc34)CNC2=O)cc(OC)c1OC	41%	IC50 [7]: 20 µM; IC50 [8]: 44 µM; IC50 [9]: 37 µM; IC50 (Insulin receptor): 44 µM; IC50 [10]: 40 µM; IC50 (Aurora kinase B): 20 µM
5.2 µM	5.3 µM	44 µM	11 µM	27 µM	33 µM		29 µM	COc1cc(C2=C(c3cn(COC(C)C)c4ccccc34)CNC2=O)cc(OC)c1OC		
2.3 µM	3.2 µM		25 µM	35 µM		25 µM		COCn1cc(C2=C(c3cc(OC)c(OC)c(OC)c3)C(=O)NC2)c2ccccc21	42%	
5.3 µM	3.6 µM	35 µM	24 µM	28 µM	29 µM		40 µM	CCOCn1cc(C2=C(c3cc(OC)c(OC)c(OC)c3)C(=O)NC2)c2ccccc21		

More lines, now with the values behind:

SMILES	IC50 [4]	IC50 [5]	IC50 [6]	IC50 (Angiopoietin-1 receptor)	IC50 (Focal adhesion kinase 1)	IC50 (Aurora kinase A)	IC50 [11]	IC50 [12]	inhibition (Homo sapiens [1])	further results
COc1cc(C2=C(c3c[nH]c4ccccc34)C(=O)NC2=O)cc(OC)c1OC [MALEIMIDE]									81%	Activity (Homo sapiens [2]): 0.48; Activity (Homo sapiens [3]): 22.4%
COc1cc(C2=C(c3cn(CC4COC(C)(C)O4)c4ccccc34)CNC2=O)cc(OC)c1OC (stereo not given)	8 µM	3.2 µM	23 µM	31 µM						
COc1cc(C2=C(c3c[nH]c4ccccc34)C(O)NC2=O)cc(OC)c1OC (stereo not given)	5.9 µM	3.4 µM					44 µM			
COc1ccc(C2=C(c3cn(C)c4ccccc34)C(=O)NC2)cc1	31 µM	18 µM	46 µM	48 µM			14 µM	39 µM		IC50 [13]: 3.6 µM
